{
  "source": "ChEMBL document CHEMBL1125140",
  "about": "“Synthesis and in vivo antitumor activity of 2-amino-9H-purine-6-sulfenamide, -sulfinamide, and -sulfonamide and related purine ribonucleosides” (1990)",
  "format_in_all_cases": "functional, Mus musculus",
  "key": {"L1210 [1]": {"test_system": "L1210", "test": "Percentage of L1210 cells killed was determined in L1210 Inoculated mice at a dose of 22 mg/kg after a single treatment", "procedure,_shortened": "(§1)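 BDF1 female mice (~18 g) inoculated ip on day 0 with 1 × 10⁶ L1210 leukemia cells. Single ip bolus 24 h later, prepared just before use and given in 0.01 mL/g body weight (mg/kg dose = 10 × solubility in mg/mL; water, or Me₂SO if insoluble). Six mice per group. Percent of viable leukemia cells killed estimated from inoculum size versus life span data.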"}, "L1210 [2]": {"test_system": "L1210", "test": "Post inoculation lifespan was determined in L1210 Inoculated mice at a dose of 22 mg/Kg after a single treatment", "procedure,_shortened": "(§2)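 BDF1 female mice (~18 g) received 1 × 10⁶ L1210 cells ip on day 0, then one ip bolus at 24 h in 0.01 mL/g (dose = 10 × solubility in mg/mL; water, or Me₂SO if insoluble). Controls got 0.9% NaCl. Six mice per treatment group. %T/C = mean life span of treated / mean life span of controls × 100. Deaths assigned to leukemia or toxicity from timing and necropsy.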"}, "L1210 [3]": {"test_system": "L1210", "test": "Percentage of L1210 cells killed was determined in L1210 Inoculated mice at a dose of 173 mg/kg after a single treatment", "procedure,_shortened": "as §1"}, "L1210 [4]": {"test_system": "L1210", "test": "Post inoculation lifespan was determined in L1210 Inoculated mice at a dose of 173 mg/Kg after a single treatment", "procedure,_shortened": "as §2"}, "L1210 [5]": {"test_system": "L1210", "test": "Percentage of L1210 cells killed was determined in L1210 Inoculated mice at a dose of 104 mg/kg after a single treatment", "procedure,_shortened": "as §1"}, "L1210 [6]": {"test_system": "L1210", "test": "Post inoculation lifespan was determined in L1210 Inoculated mice at a dose of 104 mg/Kg", "procedure,_shortened": "as §2"}, "L1210 [7]": {"test_system": "L1210", "test": "Percentage of L1210 cells killed was determined in L1210 Inoculated mice at a dose of 37 mg/kg after a single treatment", "procedure,_shortened": "as §1"}, "L1210 [8]": {"test_system": "L1210", "test": "Post inoculation lifespan was determined in L1210 Inoculated mice at a dose of 37 mg/Kg after a single treatment", "procedure,_shortened": "as §2"}, "L1210 [9]": {"test_system": "L1210", "test": "Percentage of L1210 cells killed was determined in L1210 Inoculated mice at a dose of 62 mg/kg after a single treatment", "procedure,_shortened": "as §1"}, "L1210 [10]": {"test_system": "L1210", "test": "Post inoculation lifespan was determined in L1210 Inoculated mice at a dose of 62 mg/Kg", "procedure,_shortened": "as §2"}, "L1210 [11]": {"test_system": "L1210", "test": "Percentage of L1210 cells killed was determined in L1210 Inoculated mice at a dose of 480 mg/kg after a single treatment", "procedure,_shortened": "as §1"}, "L1210 [12]": {"test_system": "L1210", "test": "Post inoculation lifespan was determined in L1210 Inoculated mice at a dose of 480 mg/Kg after a single treatment", "procedure,_shortened": "as §2"}, "L1210 [13]": {"test_system": "L1210", "test": "Percentage of L1210 cells killed was determined in L1210 Inoculated mice at a dose of 13 mg/kg after a single treatment", "procedure,_shortened": "as §1"}, "L1210 [14]": {"test_system": "L1210", "test": "Post inoculation lifespan was determined in L1210 Inoculated mice at a dose of 13 mg/Kg after a single treatment", "procedure,_shortened": "as §2"}, "L1210 [15]": {"test_system": "L1210", "test": "Post inoculation lifespan was determined in L1210 Inoculated mice at a dose of 62 mg/Kg after a single treatment", "procedure,_shortened": "as §2"}, "L1210 [16]": {"test_system": "L1210", "test": "Post inoculation lifespan was determined in L1210 Inoculated mice at a dose of 104 mg/Kg after a single treatment", "procedure,_shortened": "as §2"}, "L1210 [17]": {"test_system": "L1210", "test": "Percentage of L1210 cells killed was determined in L1210 Inoculated mice at a dose of 8.1 mg/kg after a single treatment", "procedure,_shortened": "as §1"}, "L1210 [18]": {"test_system": "L1210", "test": "Post inoculation lifespan was determined in L1210 Inoculated mice at a dose of 8.1 mg/Kg after a single treatment", "procedure,_shortened": "as §2"}},
  "data": [
    {"molecule": "CC(=O)OC[C@H]1O[C@@H](n2cnc3c([S+](N)[O-])nc(N)nc32)[C@H](OC(C)=O)[C@@H]1OC(C)=O", "note": "(stereo partly specified)", "values": [
      {"measurement": "Activity", "setting": "L1210 [1]", "value": 0, "unit": "%"},
      {"measurement": "T/C", "setting": "L1210 [2]", "value": 99, "unit": "%"}
    ]},
    {"molecule": "NS(=O)(=O)c1ncnc2c1ncn2[C@@H]1O[C@H](CO)[C@@H](O)[C@H]1O", "values": [
      {"measurement": "Activity", "setting": "L1210 [3]", "value": 98.36, "unit": "%"},
      {"measurement": "T/C", "setting": "L1210 [4]", "value": 147, "unit": "%"}
    ]},
    {"molecule": "NS(=O)(=O)c1[nH]cnc2ncnc1-2", "values": [
      {"measurement": "Activity", "setting": "L1210 [5]", "value": 95.48, "unit": "%"},
      {"measurement": "T/C", "setting": "L1210 [6]", "value": 134, "unit": "%"}
    ]},
    {"molecule": "Nc1nc(S(N)(=O)=O)c2[nH]cnc2n1", "values": [
      {"measurement": "Activity", "setting": "L1210 [1]", "value": 20.78, "unit": "%"},
      {"measurement": "T/C", "setting": "L1210 [2]", "value": 103, "unit": "%"}
    ]},
    {"molecule": "Nc1nc([S+](N)[O-])c2[nH]cnc2n1", "note": "(stereo unspecified)", "values": [
      {"measurement": "Activity", "setting": "L1210 [1]", "value": 67.94, "unit": "%"},
      {"measurement": "T/C", "setting": "L1210 [2]", "value": 113, "unit": "%"}
    ]},
    {"molecule": "NSc1[nH]c(N)nc2ncnc1-2", "values": [
      {"measurement": "Activity", "setting": "L1210 [7]", "value": 99.04, "unit": "%"},
      {"measurement": "T/C", "setting": "L1210 [8]", "value": 159, "unit": "%"}
    ]},
    {"molecule": "O=S(=O)(F)c1[nH]cnc2ncnc1-2", "values": [
      {"measurement": "Activity", "setting": "L1210 [9]", "value": 73.54, "unit": "%"},
      {"measurement": "T/C", "setting": "L1210 [10]", "value": 115, "unit": "%"}
    ]},
    {"molecule": "NSc1ncnc2c1ncn2C1O[C@H](CO)[C@@H](O)[C@H]1O", "note": "(stereo partly specified)", "values": [
      {"measurement": "Activity", "setting": "L1210 [11]", "value": 97.82, "unit": "%"},
      {"measurement": "T/C", "setting": "L1210 [12]", "value": 149, "unit": "%"}
    ]},
    {"molecule": "C[C@H]1OC(n2cnc3c(SN)nc(N)nc32)[C@H](O)[C@@H]1O", "note": "(stereo partly specified)", "values": [
      {"measurement": "Activity", "setting": "L1210 [13]", "value": 95.9, "unit": "%"},
      {"measurement": "T/C", "setting": "L1210 [14]", "value": 136, "unit": "%"}
    ]},
    {"molecule": "Nc1nc(S(N)(=O)=O)c2ncn(C3O[C@H](CO)[C@@H](O)[C@H]3O)c2n1", "note": "(stereo partly specified)", "values": [
      {"measurement": "Activity", "setting": "L1210 [9]", "value": 92.4, "unit": "%"},
      {"measurement": "T/C", "setting": "L1210 [15]", "value": 128, "unit": "%"}
    ]},
    {"molecule": "NSc1nc(N)nc2c1ncn2C1O[C@H](CO)[C@@H](O)[C@H]1O", "note": "(stereo partly specified)", "values": [
      {"measurement": "Activity", "setting": "L1210 [1]", "value": 99.84, "unit": "%"},
      {"measurement": "T/C", "setting": "L1210 [2]", "value": 170, "unit": "%"}
    ]},
    {"molecule": "C[C@H]1OC(n2cnc3c(S(N)(=O)=O)nc(N)nc32)[C@H](O)[C@@H]1O", "note": "(stereo partly specified)", "values": [
      {"measurement": "Activity", "setting": "L1210 [11]", "value": 94.38, "unit": "%"},
      {"measurement": "T/C", "setting": "L1210 [12]", "value": 130, "unit": "%"}
    ]},
    {"molecule": "C[C@H]1OC(n2cnc3c(S)nc(N)nc32)[C@H](O)[C@@H]1O", "note": "(stereo partly specified)", "values": [
      {"measurement": "Activity", "setting": "L1210 [7]", "value": 99.82, "unit": "%"},
      {"measurement": "T/C", "setting": "L1210 [8]", "value": 169, "unit": "%"}
    ]},
    {"molecule": "Nc1nc([S+](N)[O-])c2ncn(C3O[C@H](CO)[C@@H](O)[C@H]3O)c2n1", "note": "(stereo partly specified)", "values": [
      {"measurement": "Activity", "setting": "L1210 [3]", "value": 99.8, "unit": "%"},
      {"measurement": "T/C", "setting": "L1210 [4]", "value": 167, "unit": "%"}
    ]},
    {"molecule": "N[S+]([O-])c1ncnc2c1ncn2C1O[C@H](CO)[C@@H](O)[C@H]1O", "note": "(stereo partly specified)", "values": [
      {"measurement": "Activity", "setting": "L1210 [9]", "value": 70.87, "unit": "%"},
      {"measurement": "T/C", "setting": "L1210 [15]", "value": 114, "unit": "%"}
    ]},
    {"molecule": "C[C@H]1OC(n2cnc3c([S+](N)[O-])nc(N)nc32)[C@H](O)[C@@H]1O", "note": "(stereo partly specified)", "values": [
      {"measurement": "Activity", "setting": "L1210 [5]", "value": 99.87, "unit": "%"},
      {"measurement": "T/C", "setting": "L1210 [16]", "value": 172, "unit": "%"}
    ]},
    {"molecule": "Nc1nc(=S)c2ncn([C@@H]3O[C@H](CO)[C@@H](O)[C@H]3O)c2[nH]1", "note": "[THIOGUANOSINE]", "values": [
      {"measurement": "Activity", "setting": "L1210 [17]", "value": 98.41, "unit": "%"},
      {"measurement": "T/C", "setting": "L1210 [18]", "value": 147, "unit": "%"}
    ]},
    {"molecule": "OC[C@H]1O[C@@H](n2cnc3c(S)ncnc32)[C@H](O)[C@@H]1O", "note": "[THIOINOSINE]", "values": [
      {"measurement": "Activity", "setting": "L1210 [3]", "value": 98.36, "unit": "%"},
      {"measurement": "T/C", "setting": "L1210 [4]", "value": 150, "unit": "%"}
    ]}
  ]
}
